In brackets after ≈: the same amount, converted by molar mass. Several values for one entry are separate records, joined by “and”; a condition that tells them apart may be missing. Equal values may be shown once. Activity calls are given as the source filed them. No cut-off for these calls is given here.
Assays:
[1] = test system: Aspergillus niger; test: Antifungal activity against Aspergillus niger IMI17454 strain.; format: functional
[2] = test system: Aspergillus nidulans; test: Antifungal activity against Aspergillus nidulans CABI 0160037 strain; format: functional
[3] = test system: Candida albicans; test: Antifungal activity against Candida albicans NCPF 3179 strain.; format: functional
[4] = test system: Escherichia coli; test: Antibacterial activity against Escherichia coli NCTC 9001 strain; format: functional
[5] = Antibacterial activity against Enterobacter cloacae NCTC 10005 strain; format: functional
[6] = test system: Klebsiella aerogenes; test: Antibacterial activity against Klebsiella aerogenes WRL CN 345 strain.; format: functional, WRL CN 375
[7] = test system: Staphylococcus aureus; test: Antibacterial activity against methicillin-resistant Staphylococcus aureus (MRSA) PHLS M1 strain.; format: functional
How it was run: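 Read-out is the minimum inhibitory concentration, reported in µM. Amoxycillin is tested alongside as the reference antibiotic.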

[8] = test system: Mycolicibacterium fortuitum; test: Antibacterial activity against Mycobacterium fortuitum NCTC 10394 strain.; format: functional
[9] = test system: Proteus vulgaris; test: Antibacterial activity against Proteus vulgaris NCTC 4175 strain.; format: functional
[10] = test system: Staphylococcus aureus; test: Antibacterial activity against Staphylococcus aureus NCTC 6571 strain.; format: functional
[11] = test system: Enterococcus faecalis; test: Antibacterial activity against Streptococcus faecalis NCTC 775 strain; na = not active; format: functional, organism-based
[12] = test system: Aspergillus niger; test: Antifungal activity against Aspergillus niger IMI17454 strain; na = not active; format: functional
[13] = test system: Aspergillus nidulans; test: Antifungal activity against Aspergillus nidulans CABI 0160037 strain; na = not active; format: functional
[14] = Antifungal activity against Candida albicans NCPF 3179 strain; na = not active; format: functional
[15] = test system: Escherichia coli; test: Antibacterial activity against Escherichia coli NCTC 9001 strain.; format: functional, organism-based
[16] = test system: Enterobacter cloacae; test: Antibacterial activity against Enterobacter cloacae NCTC 10005 strain.; format: functional, organism-based
[17] = test system: Klebsiella aerogenes; test: Antibacterial activity against Klebsiella aerogenes WRL CN 345 strain; na = not active; format: functional, organism-based
[18] = test system: Staphylococcus aureus; test: Antibacterial activity against MRSA PHLS M1 strain; na = not active; format: functional, organism-based
[19] = Antibacterial activity against Proteus vulgaris NCTC 4175 strain; na = not active; format: functional
[20] = test system: Staphylococcus aureus; test: Antibacterial activity against Staphylococcus aureus NCTC 6571 strain; na = not active; format: functional, organism-based
[21] = test system: Mycolicibacterium fortuitum; test: Antibacterial activity against Mycobacterium fortuitum NCTC 10394 strain; na = not active; format: functional, organism-based
[22] = test system: Enterococcus faecalis; test: Antibacterial activity against Streptococcus faecalis NCTC 775 strain.; format: functional
[23] = Aspergillus niger, read-out: MIC
[24] = Candida albicans, read-out: MIC
[25] = Klebsiella aerogenes, WRL CN 375, read-out: MIC

SMILES	MIC [1, 23]	MIC [2]	MIC [3, 24]	MIC [4]	MIC [5]	MIC [6, 25]	MIC [7]	MIC [8]	MIC [9]	MIC [10]	MIC [11]	MIC [13]	MIC [14]	MIC [15]	MIC [16]	MIC [17]	MIC [19]	MIC [20]	MIC [21]	MIC [22]	further results
CC(=O)Nc1cc(C(=O)Nc2cc(C(=O)Nc3cc(C(=O)NCCCN(C)C)n(C)c3)c(C)s2)n(C)c1	156 µM (≈ 82.3 µg/mL)	38.9 µM (≈ 20.5 µg/mL)	156 µM (≈ 82.3 µg/mL)	156 µM (≈ 82.3 µg/mL)	156 µM (≈ 82.3 µg/mL)	156 µM (≈ 82.3 µg/mL)	156 µM (≈ 82.3 µg/mL)	38.9 µM (≈ 20.5 µg/mL)	156 µM (≈ 82.3 µg/mL)	78.5 µM (≈ 41.4 µg/mL)	inactive										
CC(=O)Nc1cc(C(=O)Nc2cc(C(=O)Nc3cc(C(=O)NCCCN4CCOCC4)n(C)c3)n(CCC(C)C)c2)n(C)c1								140 µM (≈ 85.2 µg/mL)			inactive	inactive	inactive	inactive	inactive	inactive	inactive	inactive			MIC [12]: inactive; MIC [18]: inactive
CC(C)n1cc(NC(=O)c2cc(NC(=O)c3cc(NC=O)cn3C(C)C)cn2C)cc1C(=O)NCCCN(C)C		150 µM (≈ 82.9 µg/mL)	75 µM (≈ 41.5 µg/mL)				150 µM (≈ 82.9 µg/mL)				inactive			inactive	inactive	inactive	inactive	inactive	inactive		MIC [12]: inactive
CC(C)n1cc(NC(=O)c2cc(NC=O)cn2C)cc1C(=O)Nc1cc(C(=O)NCCCN(C)C)n(C)c1	157 µM (≈ 82.4 µg/mL)					39.1 µM (≈ 20.5 µg/mL)	157 µM (≈ 82.4 µg/mL)		157 µM (≈ 82.4 µg/mL)			inactive	inactive	inactive	inactive			inactive	inactive	157 µM (≈ 82.4 µg/mL)	
Cc1oc(CNC(=O)c2cc(NC(=O)c3cc(NC=O)cn3C)cn2C)nc1C(=O)NCCCN(C)C	160 µM (not active) (≈ 82 µg/mL)	160 µM (not active) (≈ 82 µg/mL)			160 µM (not active) (≈ 82 µg/mL)		160 µM (not active) (≈ 82 µg/mL)				inactive		inactive	inactive		inactive	inactive	inactive	inactive		
CC(C)CCn1cc(NC(=O)c2cc(NC=O)cn2C)cc1C(=O)Nc1cc(C(=O)NCCCN2CCOCC2)n(C)c1	70.6 µM (≈ 42 µg/mL)						70.6 µM (≈ 42 µg/mL)				inactive	inactive	inactive	inactive	inactive	inactive	inactive	inactive	inactive		
COc1cccc(C(=O)Nc2nc(C(=O)Nc3cc(C(=O)Nc4cc(C(=O)NCCCN(C)C)n(C)c4)n(C)c3)c(C(C)C)s2)c1	131 µM (≈ 85 µg/mL)	131 µM (≈ 85 µg/mL)	131 µM (≈ 85 µg/mL)	65.5 µM (≈ 42.5 µg/mL)	131 µM (≈ 85 µg/mL)	32.7 µM (≈ 21.2 µg/mL)	32.7 µM (≈ 21.2 µg/mL)	65.5 µM (≈ 42.5 µg/mL)	65.5 µM (≈ 42.5 µg/mL)	32.7 µM (≈ 21.2 µg/mL)										32.7 µM (≈ 21.2 µg/mL)	
CC(=O)Nc1nc(C(=O)Nc2cc(C(=O)Nc3cc(C(=O)NCCCN(C)C)n(C)c3)n(C)c2)c(C(C)C)s1	149 µM (≈ 82.9 µg/mL)		74.6 µM (≈ 41.5 µg/mL)	149 µM (≈ 82.9 µg/mL)	149 µM (≈ 82.9 µg/mL)	149 µM (≈ 82.9 µg/mL)	149 µM (≈ 83.1 µg/mL)	74.6 µM (≈ 41.5 µg/mL)	149 µM (≈ 82.9 µg/mL)	70 µM (≈ 39 µg/mL)										74.5 µM (≈ 41.5 µg/mL)	
CC(=O)Nc1cc(C(=O)Nc2cc(C(=O)Nc3cc(C(=O)NCCCN(C)C)n(C)c3)n(C(C)C)c2)n(C)c1			153 µM (≈ 82.4 µg/mL)			153 µM (≈ 82.4 µg/mL)		147 µM (≈ 79.2 µg/mL)	153 µM (≈ 82.4 µg/mL)		inactive	inactive		inactive	inactive		inactive	inactive	inactive	73.5 µM (≈ 39.6 µg/mL)	MIC [1]: 153 µM and 73.5 µM; MIC [3]: 147 µM (≈ 79.2 µg/mL); MIC [6]: 147 µM (≈ 79.2 µg/mL); MIC [18]: inactive
Cc1sc(NC(=O)c2cc(NC=O)cn2C)cc1C(=O)Nc1cc(C(=O)NCCCN(C)C)n(C)c1	159 µM (≈ 81.7 µg/mL)	159 µM (≈ 81.7 µg/mL)	159 µM (≈ 81.7 µg/mL)	159 µM (≈ 81.7 µg/mL)	159 µM (≈ 81.7 µg/mL)	159 µM (≈ 81.7 µg/mL)	159 µM (≈ 81.7 µg/mL)	159 µM (≈ 81.7 µg/mL)	79.6 µM (≈ 40.9 µg/mL)	39.8 µM (≈ 20.4 µg/mL)										79.6 µM (≈ 40.9 µg/mL)	
